Source: PubChem BioAssay
FGF22 binding = binders of recombinant human FGF22 by thermal shift; SYPRO orange fluorescence; percent of sucrose octasulfate shift, DMSO zero; actives 1.5% (n = 340,000); Q9HCT0; AID 651658; activity (Tm shift, normalised), % at 9.99 µM;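 active means mean Tm shift, scaled 0 neutral to 100 positive control, at about 1.3% or above, every replicate too, limit read from the data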
Target sequence (Q9HCT0 whole entry, looked up): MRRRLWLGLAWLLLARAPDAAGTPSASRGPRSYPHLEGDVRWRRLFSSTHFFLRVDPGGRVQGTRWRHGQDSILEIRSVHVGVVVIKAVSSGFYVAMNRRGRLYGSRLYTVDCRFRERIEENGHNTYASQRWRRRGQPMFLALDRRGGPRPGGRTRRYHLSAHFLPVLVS
E-selectin induc = E-selectin induction on HUVECs | P16581 | HUVEC E-selectin immunofluorescence imaging; normalized: neutral wells 0, TNF-alpha wells 100 | activation, % at 7.58 µM | actives 0.37% (n = 260,000) | AID 686992;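 active means mean E-selectin-positive cell signal at least 10% of the positive control, reached in at least 60% of replicates, without over 20% cell loss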
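Assay system: HUVEC primary endothelial cells. Input: 3,000 HUVEC seeded per well. Doses: one compound dose added by pin transfer. Read-out basis: % PE-positive cells. Benchmarks: TNF-alpha high, DMSO low. Detection: immunofluorescence imaging. Buffer or medium: EGM-2, gelatin.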
DENV2 CPE = protects cells from dengue virus 2 cytopathic effect; DENV2-infected cells, cytopathic effect rescue, plate reader; CPE inhibition, % at 9.99 µM; actives 1.7% (n = 350,000); AID 651640; in the data active means CPE inhibition above about 20%, passing the limit was not always enough; tested in BHK-21 cells;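 further: 0% = median of neutral control wells and 100% = median of positive control wells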
C2C12 statin = protects C2C12 myotubes from simvastatin toxicity; ATP luminescence, 48 h; scaled: DMSO 0, geranylgeraniol control 100; rescue of ATP level, % at 7.49 µM; actives 0.78% (n = 330,000);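 active means mean ATP rescue above about 67%, or every replicate alone reaching that limit, limit read from the data, passing the limit was not always enough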;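 further: myotubes were challenged with 10 µM simvastatin during compound exposure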
XiGFP reactiv = X-chromosome reactivation activator; XiGFP mouse fibroblasts, % GFP-positive cells imaging, 3 d; cells co-treated with 5-aza-dC sensitizer; scaled so ellipticine positive control = 100%; activation, % at 7.58 µM; actives 0.055% (n = 360,000); AID 743238;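 active means mean normalized replicate activation at least 10% and every replicate at or above 10%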;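 further: 0% = median of on-plate neutral control wells and 100% = ellipticine 6 µM median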
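System: 68-5-11 XiGFP fibroblast line; Timing: 3 days compound exposure; Compound dosing: one concentration, pinned; Benchmarks: positive control ellipticine, 6 µM final; Buffer or medium: DMEM containing 5-aza-dC.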
PglD DTNB = PglD (C. jejuni) enzyme inhibition; purified PglD enzyme, DTNB colorimetric CoA detection; inhibition, % at 12.5 µM; actives 0.098% (n = 360,000); in the data active means inhibition above about 16%, passing the limit was not always enough
* = called active by the depositor; / = no result given. Rows were chosen to be rich in hits. Some 3.3% of all compounds tested hit in one or more screens of this group.

SMILES | FGF22 binding | E-selectin induc | DENV2 CPE | C2C12 statin | XiGFP reactiv | PglD DTNB
Cn1c(=O)[nH]c(=O)c2c1nc(N1CCNCC1)n2CCOc1ccccc1 | / | / | / | -10 | / | -5
C[C@H](CO)N1C[C@H](C)[C@H](CN(C)Cc2ccccc2O)OCc2cn(nn2)CCCC1=O | 0 | 0 | -4 | 13 | 1 | 0
O=C(C1CC1)N1CC[C@H]2[C@H](CO)Nc3ccc(Br)cc3[C@H]21 | 0 | 0 | 27* | 19 | 0 | 1
CN(C)c1ccc2c(c1)[C@H]1C[C@H](CC(=O)O)O[C@@H](CO)[C@H]1O2 | 0 | 0 | -4 | -1 | 0 | -1
CC(C)CC(NC(=O)CC12CC3CC(CC(C3)C1)C2)C(=O)NC1=NCCS1 (stereo not given) | 43* | / | 16 | / | 1 | /
CC(=O)N1CCN(c2ccc(NC(=O)c3ccco3)cc2)CC1 | 0 | 0 | -2 | 5 | 0 | /
COc1ccc(Sc2nc(-c3ccccc3)ncc2C(=O)O)cc1 | 43 | / | 3 | / | 0 | /
CCN1C(=O)[C@@H]2[C@@H]3CN(S(=O)(=O)c4ccc(C)cc4)[C@@H](c4ccccc4F)[C@@H]3C(=O)C[C@@H]2C1=O | 40 | 4 | 21* | 1 | 0 | -5
C[C@@H]1CN([C@H](C)CO)C(=O)c2cc(C#CC3CC3)cnc2O[C@@H]1CN(C)C(=O)C1CCCCC1 | / | 0 | / | 17 | -1 | /
COc1ccc(CN(C)C[C@@H]2Oc3ccc(NS(=O)(=O)c4ccc(Cl)cc4)cc3CC(=O)N([C@H](C)CO)C[C@H]2C)cc1 | 0 | 0 | 8 | 95* | 0 | -2
CC(C)(C)c1ccc(OCCCC(=O)Nc2ccc(S(N)(=O)=O)cc2)cc1 | 44* | / | / | / | 0 | /
Nc1ncnc2c1ncn2[C@@H]1O[C@H](CO)[C@@H](O)[C@@H]1O | 0 | 0 | -3 | -7 | 0 | -2
CCC(=O)Nc1ccc2c(c1)OC[C@H](C)N(Cc1cccc(F)c1)C[C@@H](C)[C@H](OC)CN(C)C2=O | 0 | 0 | / | 10 | 0 | -4
CC(C)NC(=O)N1CC2(C1)[C@H](c1ccccc1)[C@@H](CO)N2C(=O)c1ccccn1 | 0 | 0 | 33* | / | 0 | /
CN1CCCN(C(=O)/C=C/c2ccc(Cl)cc2Cl)CC1 | 44* | / | -19 | / | 0 | /
COc1ccc(NC(=O)N(C)C[C@H]2Oc3ncc(C#C[C@@H](C)O)cc3C(=O)N([C@@H](C)CO)C[C@@H]2C)cc1 | 0 | 0 | 6 | -6 | -1 | 5
CO[C@H]1CN(C)C(=O)c2ccc(NS(=O)(=O)C3CCCCC3)cc2OC[C@@H](C)NC[C@@H]1C | / | / | / | / | 0 | /
CN1c2ccc(-c3cccc(F)c3)cc2[C@H]2[C@H](CCN2C(=O)c2ccncc2)[C@H]1CO | / | 0 | / | -5 | 0 | 0
CC(NC(=O)Cn1cccc1C(=O)c1ccccc1)c1ccc2c(c1)OCCO2 (stereo not given) | 43* | 2 | 4 | / | 0 | /
C[C@H](NC(=O)[C@@H]1N[C@@H]2c3ccc(-c4ccc(C(=O)N(C)C)cc4)c(=O)n3C[C@@H]2[C@H]1CO)c1ccccc1 | 0 | 0 | 16 | -5 | 0 | 3
CC(C)CC(=O)Nc1ccc2nn(-c3ccccc3)nc2c1 | / | / | / | / | 1 | /
O=C(Nc1ccc(F)cc1)N[C@H]1CC[C@H](CCNS(=O)(=O)c2ccccc2F)O[C@H]1CO | 0 | 0 | -3 | 0 | 0 | 1
C[C@H](CO)N1C[C@H](C)[C@@H](CN(C)Cc2ccc(C(F)(F)F)cc2)Oc2c(NC(=O)Nc3ccc(F)cc3)cccc2C1=O | 0 | 0 | 69* | -2 | 1 | -4
COc1ccc(-c2csc(C(O)c3cccc(OC)c3)n2)cc1 (stereo not given) | 0 | 0 | 52* | 7 | 0 | -1
CC(C)CCCN1CCN=C1Nc1ccccc1 | 0 | 0 | 27* | 10 | 0 | 4
SMILES | FGF22 binding | E-selectin induc | DENV2 CPE | C2C12 statin | XiGFP reactiv | PglD DTNB
CC(C)NC(=O)Nc1ccc2c(c1)C(=O)N([C@@H](C)CO)C[C@@H](C)[C@H](CN(C)C(=O)CCCN(C)C)OCCCC[C@H](C)O2 | / | 0 | / | / | 0 | /
NC(=S)c1ncc(C(F)(F)F)cc1Cl | 0 | / | 13 | -2 | 0 | -2
COc1ccc(C2(C)NC(=O)N(CC(=O)c3cc(C)n(C4CC4)c3C)C2=O)cc1 (stereo not given) | 0 | / | 37* | -1 | 0 | -2
C[C@H](CO)N1C[C@H](C)[C@H](CN(C)CC2CC2)Oc2ccc(NC(=O)Cn3cnnn3)cc2CC1=O | 0 | 0 | 5 | 17 | 0 | -6
CC1CCN(C(=O)c2ccc(NC(=O)c3cccs3)cc2)CC1 | 0 | 0 | -5 | -12 | 0 | -2
CC(C)[C@H](NC(=O)OC(C)(C)C)C(=O)NCC1CCC(C(=O)N[C@@H](Cc2ccccc2)C(=O)O)CC1 (stereo not given in full) | 0 | / | 40* | -5 | 0 | -7
COCC(=O)N1CC2(CN(C(=O)NC(C)C)C2)c2c(n(C)c3cc(OC)ccc23)[C@@H]1CO | 0 | 0 | 26* | / | 0 | /
CN(CC(=O)NCc1ccccc1)S(=O)(=O)c1cnc[nH]1 | 0 | / | -6 | 19 | / | 6
COc1ccc(S(=O)(=O)Nc2ccc3c(c2)CC(=O)N([C@H](C)CO)C[C@@H](C)[C@H](CN(C)Cc2ccc(Cl)c(Cl)c2)O3)cc1 | 0 | 0 | 38* | 110* | 0 | -3
CCN(CC)S(=O)(=O)c1ccc2c(c1)nc(CCC(=O)OCC(=O)Nc1c(F)cccc1F)n2C | 0 | / | 45* | / | 0 | /
CCCCc1c(-c2cccc(F)c2)ncn1CCc1ccccc1OC | 0 | 0 | 14 | / | 1 | /
CCC(=O)N1[C@H](CN(CC)C(=O)c2ccc(F)cc2)[C@H](c2ccccc2)[C@@H]1CO | 0 | 0 | 2 | 2 | 0 | -1
CC(C)Oc1ccc(C(=O)NN2C(=O)NC3(CCCCC3)C2=O)cc1 | 0 | 1 | 68* | -3 | 0 | 3
Cc1ccc(S(=O)(=O)Nc2cccc3c2O[C@H](CN(C)S(=O)(=O)c2cccs2)[C@@H](C)CN([C@H](C)CO)C3=O)cc1 | 0 | 0 | -6 | 1 | 0 | -3
CCOC(=O)c1sc(=NC(=O)c2ccc(C)c(C)c2)n(C)c1C | 43* | / | 4 | / | 1 | /
CC(C)NC(=O)N1CC2(C1)[C@@H](c1ccccc1)[C@H](CO)N2C(=O)C1CCC1 | / | 0 | 7 | / | 0 | /
COC(=O)CCC(=O)Nc1ccc(NC(C)=O)cc1 | / | / | / | 11 | / | -5
